According to ChEMBL document CHEMBL4819149, “A facile reaction to access novel structural sulfonyl-hybridized imidazolyl ethanols as potential DNA-targeting antibacterial agents” (Bioorg Med Chem Lett, 2021):
Converted amounts (≈) assume the structure as drawn. The source made the active and inactive calls. No cut-off for these calls is given here.

Columns and labels:
Staphylococcus aureus [1] = assay: Antibacterial activity against methicillin-resistant Staphylococcus aureus assessed as bacterial growth inhibition by broth microdilution method; format: functional
Procedure, shortened: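 MIC read by micro broth dilution; values given in μg/mL.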

Enterococcus faecalis = assay: Antibacterial activity against Enterococcus faecalis assessed as bacterial growth inhibition by broth microdilution method; format: functional
Procedure, shortened: (§1)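 MIC values reported in µg/mL, determined by broth microdilution in microdilution plates.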

Staphylococcus aureus [2] = assay: Antibacterial activity against Staphylococcus aureus assessed as bacterial growth inhibition by broth microdilution method; format: functional; procedure, shortened: as §1
Staphylococcus aureus [3] = assay: Antibacterial activity against Staphylococcus aureus ATCC 25923 assessed as bacterial growth inhibition by broth microdilution method; format: functional; procedure, shortened: as §1
Staphylococcus aureus [4] = assay: Antibacterial activity against Staphylococcus aureus ATCC 29213 assessed as bacterial growth inhibition by broth microdilution method; format: functional; procedure, shortened: as §1
Klebsiella pneumoniae = assay: Antibacterial activity against Klebsiella pneumonia assessed as bacterial growth inhibition by broth microdilution method; format: functional; procedure, shortened: as §1
Pseudomonas aeruginosa [5] = assay: Antibacterial activity against Pseudomonas aeruginosa ATCC 27853 assessed as bacterial growth inhibition by broth microdilution method; format: functional; procedure, shortened: as §1
Pseudomonas aeruginosa [6] = assay: Antibacterial activity against Pseudomonas aeruginosa assessed as bacterial growth inhibition by broth microdilution method; format: functional; procedure, shortened: as §1
Acinetobacter baumannii = assay: Antibacterial activity against Acinetobacter baumannii assessed as bacterial growth inhibition by broth microdilution method; format: functional; procedure, shortened: as §1
Escherichia coli [7] = assay: Antibacterial activity against Escherichia coli assessed as bacterial growth inhibition by broth microdilution method; format: functional; procedure, shortened: as §1
Escherichia coli [8] = assay: Antibacterial activity against Escherichia coli ATCC 25922 assessed as bacterial growth inhibition by broth microdilution method; format: functional; procedure, shortened: as §1
Staphylococcus aureus [9] = assay: Antibacterial activity against methicillin-resistant Staphylococcus aureus measured after 13 passages by broth microdilution method; format: functional, organism-based

Structure (SMILES)	MIC (Staphylococcus aureus [1]) [µg/mL]	MIC (Enterococcus faecalis) [µg/mL]	MIC (Staphylococcus aureus [2]) [µg/mL]	MIC (Staphylococcus aureus [3]) [µg/mL]	MIC (Staphylococcus aureus [4]) [µg/mL]	MIC (Klebsiella pneumoniae) [µg/mL]	MIC (Pseudomonas aeruginosa [5]) [µg/mL]	MIC (Pseudomonas aeruginosa [6]) [µg/mL]	MIC (Acinetobacter baumannii) [µg/mL]	MIC (Escherichia coli [7]) [µg/mL]	MIC (Escherichia coli [8]) [µg/mL]	Activity (Staphylococcus aureus [9])
Nc1ccc(S(=O)(=O)Nc2nccs2)cc1 [SULFATHIAZOLE]	64 (≈ 251 µM)	512 (≈ 2010 µM)	512 (≈ 2010 µM)	512 (≈ 2010 µM)	512 (≈ 2010 µM)	128 (≈ 501 µM)	512 (≈ 2010 µM)	128 (≈ 501 µM)	64 (≈ 251 µM)	256 (≈ 1000 µM)	128 (≈ 501 µM)	inactive
CC(C)c1nccn1C(CO)CS(=O)(=O)c1ccc(N)cc1 (stereo not drawn)	16 (≈ 49.5 µM)	8 (≈ 24.7 µM)	128 (≈ 396 µM)	32 (≈ 98.9 µM)	64 (≈ 198 µM)	64 (≈ 198 µM)	64 (≈ 198 µM)	256 (≈ 792 µM)	32 (≈ 98.9 µM)	128 (≈ 396 µM)	64 (≈ 198 µM)	
CCc1nc(I)cn1C(CO)CS(=O)(=O)c1ccc(NC(C)=O)cc1 (stereo not drawn)	128 (≈ 268 µM)	64 (≈ 134 µM)	64 (≈ 134 µM)	64 (≈ 134 µM)	64 (≈ 134 µM)	64 (≈ 134 µM)	32 (≈ 67 µM)	256 (≈ 536 µM)	64 (≈ 134 µM)	64 (≈ 134 µM)	32 (≈ 67 µM)	
CC(=O)Nc1ccc(S(=O)(=O)CC(CO)n2cnc(C)c2)cc1 (stereo not drawn)	16 (≈ 47.4 µM)	64 (≈ 190 µM)	128 (≈ 379 µM)	64 (≈ 190 µM)	32 (≈ 94.8 µM)	32 (≈ 94.8 µM)	32 (≈ 94.8 µM)	128 (≈ 379 µM)	64 (≈ 190 µM)	64 (≈ 190 µM)	64 (≈ 190 µM)	
CCCc1nccn1C(CO)CS(=O)(=O)c1ccc(NC(C)=O)cc1 (stereo not drawn)	32 (≈ 87.6 µM)	16 (≈ 43.8 µM)	32 (≈ 87.6 µM)	64 (≈ 175 µM)	32 (≈ 87.6 µM)	128 (≈ 350 µM)	32 (≈ 87.6 µM)	256 (≈ 700 µM)	32 (≈ 87.6 µM)	64 (≈ 175 µM)	64 (≈ 175 µM)	
CC(=O)Nc1ccc(S(=O)(=O)CC(CO)n2ccnc2)cc1 (stereo not drawn)	32 (≈ 99 µM)	32 (≈ 99 µM)	64 (≈ 198 µM)	64 (≈ 198 µM)	32 (≈ 99 µM)	128 (≈ 396 µM)	64 (≈ 198 µM)	128 (≈ 396 µM)	64 (≈ 198 µM)	64 (≈ 198 µM)	64 (≈ 198 µM)	
CCc1nc(I)cn1C(CO)CS(=O)(=O)c1ccc(N)cc1 (stereo not drawn)	16 (≈ 36.8 µM)	64 (≈ 147 µM)	64 (≈ 147 µM)	64 (≈ 147 µM)	64 (≈ 147 µM)	256 (≈ 588 µM)	32 (≈ 73.5 µM)	256 (≈ 588 µM)	64 (≈ 147 µM)	64 (≈ 147 µM)	32 (≈ 73.5 µM)	
Nc1ccc(S(=O)(=O)CC(CO)n2ccnc2)cc1 (stereo not drawn)	16 (≈ 56.9 µM)	32 (≈ 114 µM)	32 (≈ 114 µM)	64 (≈ 227 µM)	64 (≈ 227 µM)	128 (≈ 455 µM)	64 (≈ 227 µM)	256 (≈ 910 µM)	128 (≈ 455 µM)	128 (≈ 455 µM)	64 (≈ 227 µM)	
CC(=O)Nc1ccc(S(=O)(=O)CC(CO)n2cc(I)nc2C)cc1 (stereo not drawn)	64 (≈ 138 µM)	256 (≈ 553 µM)	64 (≈ 138 µM)	64 (≈ 138 µM)	64 (≈ 138 µM)	256 (≈ 553 µM)	32 (≈ 69.1 µM)	256 (≈ 553 µM)	64 (≈ 138 µM)	64 (≈ 138 µM)	32 (≈ 69.1 µM)	
Cc1nccn1C(CO)CS(=O)(=O)c1ccc(N)cc1 (stereo not drawn)	16 (≈ 54.2 µM)	8 (≈ 27.1 µM)	128 (≈ 433 µM)	64 (≈ 217 µM)	64 (≈ 217 µM)	128 (≈ 433 µM)	64 (≈ 217 µM)	128 (≈ 433 µM)	16 (≈ 54.2 µM)	128 (≈ 433 µM)	32 (≈ 108 µM)	
CC(=O)Nc1ccc(S(=O)(=O)CC(CO)n2cnc(I)c2)cc1 (stereo not drawn)	32 (≈ 71.2 µM)	64 (≈ 142 µM)	64 (≈ 142 µM)	64 (≈ 142 µM)	64 (≈ 142 µM)	64 (≈ 142 µM)	32 (≈ 71.2 µM)	32 (≈ 71.2 µM)	32 (≈ 71.2 µM)	128 (≈ 285 µM)	32 (≈ 71.2 µM)	
CC(=O)Nc1ccc(S(=O)(=O)CC(CO)n2ccnc2C)cc1 (stereo not drawn)	8 (≈ 23.7 µM)	64 (≈ 190 µM)	64 (≈ 190 µM)	64 (≈ 190 µM)	32 (≈ 94.8 µM)	128 (≈ 379 µM)	64 (≈ 190 µM)	128 (≈ 379 µM)	16 (≈ 47.4 µM)	64 (≈ 190 µM)	32 (≈ 94.8 µM)	
